Test results taken from ChEMBL document CHEMBL1177857, “Functionalized aurones as inducers of NAD(P)H:quinone oxidoreductase 1 that activate AhR/XRE and Nrf2/ARE signaling pathways: synthesis, evaluation and SAR” (Eur J Med Chem, 2010).
Calls of active or inactive are those of the source. The rule behind the calls is not given here.

Tests used:
[1] = Cytotoxicity against mouse Hepa-1c1c7 cells assessed as cell survival at 5 uM after 48 hrs by MTT assay; assay type: cell-based; details: read-out: Activity
Summary of the method: (§1)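 MTT (0.5 mg/ml) added for 3 h at 37 °C, formazan dissolved in DMSO and read at 590 nm. Survival (%) = (A treated − A blank)/(A untreated − A blank) × 100.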

CYP1A1 [2] = molecular target: T1, CYP1A1 (Mus musculus, UniProt P30561); assay: Induction of Ah receptor in mouse Hepa-1c1c7 cells assessed as induction of CYP1A1 activity at 10 uM after 48 hrs by EROD assay relative to control; assay type: cell-based; details: probe ethoxyresorufin (EROD), read-out: FC
T1 sequence (P30561 whole entry): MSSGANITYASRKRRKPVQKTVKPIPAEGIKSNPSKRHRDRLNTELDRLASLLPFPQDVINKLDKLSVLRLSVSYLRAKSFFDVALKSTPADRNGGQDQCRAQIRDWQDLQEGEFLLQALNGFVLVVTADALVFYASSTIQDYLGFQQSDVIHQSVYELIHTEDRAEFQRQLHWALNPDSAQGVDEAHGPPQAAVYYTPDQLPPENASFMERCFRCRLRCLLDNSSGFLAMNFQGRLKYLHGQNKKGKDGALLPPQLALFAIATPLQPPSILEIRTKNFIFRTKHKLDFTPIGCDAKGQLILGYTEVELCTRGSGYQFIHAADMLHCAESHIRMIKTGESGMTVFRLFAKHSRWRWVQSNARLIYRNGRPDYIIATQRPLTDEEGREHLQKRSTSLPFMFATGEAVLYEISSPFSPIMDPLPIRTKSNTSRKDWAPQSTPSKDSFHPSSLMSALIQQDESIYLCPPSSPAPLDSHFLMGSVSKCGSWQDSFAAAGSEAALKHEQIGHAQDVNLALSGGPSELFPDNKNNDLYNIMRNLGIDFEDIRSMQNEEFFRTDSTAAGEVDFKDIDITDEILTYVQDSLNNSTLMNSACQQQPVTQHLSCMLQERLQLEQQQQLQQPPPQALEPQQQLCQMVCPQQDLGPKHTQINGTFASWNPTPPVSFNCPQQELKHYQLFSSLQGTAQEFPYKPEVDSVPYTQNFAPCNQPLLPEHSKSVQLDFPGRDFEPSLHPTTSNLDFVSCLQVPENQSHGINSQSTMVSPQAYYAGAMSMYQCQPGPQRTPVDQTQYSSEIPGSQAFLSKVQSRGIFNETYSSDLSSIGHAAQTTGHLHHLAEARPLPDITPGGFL
Summary of the method: (§2)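 Hepa1c1c7 cells at 10⁴/well grown 24 h, then given compound at one fixed concentration for 48 h. After a PBS wash, cells incubated 40 min at 37 °C with 5 µM 7-ethoxyresorufin plus 2 mM salicylamide. Resorufin fluorescence read at ex 530/em 590 nm. Fold induction = (F cells+compound − F blank)/(F control − F blank); mean ± SD, n = 3.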

Hepa-1c1c7 [3] = assay: Induction of human NQO1 gene expression in mouse Hepa-1c1c7 cells co-transfected with pGL3-ARE at 10 to 25 uM after 24 hrs by luciferase reporter gene assay; assay type: functional, cell-based
Summary of the method: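 Hepa1c1c7 cells at about 50% confluency co-transfected with pGL3-ARE firefly luciferase (human NQO1 ARE) and pRL-CMV Renilla as transfection control. After 24 h, cells exposed to compound (10 or 25 µM). Dual luciferase read-out expressed as fold over control; mean ± SD of 3 independent transfections, t-test.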

Hepa-1c1c7 [4] = assay: Increase of Nrf2 protein level in mouse Hepa-1c1c7 cells at 10 uM for 6 hrs Western blotting relative to control; assay type: functional, cell-based
Summary of the method: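 Hepa1c1c7 cells exposed to compound at 10 µM for 6 h, with MG132 (25 µM) as reference. Lysates made in digitonin/EDTA with protease inhibitors; 50 µg protein run on 15% SDS-PAGE, blotted to nitrocellulose and probed for Nrf2 with β-actin loading control. Bands quantified by densitometry against untreated control, 3 experiments, independent t-test.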

[5] = Transcriptional activation of Nrf2/ARE signaling pathway in mouse Hepa-1c1c7 cells assessed as increase in cellular GSH level at 10 uM after 24 hrs by Ellman's method; assay type: functional, cell-based
Summary of the method: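 Hepa1c1c7 cells at 10⁶/plate grown 24 h, then given compound at 10 µM final for 24 h. Pellets extracted with 3% sulfosalicylic acid. Total GSH measured by DTNB recycling (0.6 mM DTNB, 0.2 mM NADPH, GSH reductase) as ΔA412 over 5 min against a GSH standard curve. Values normalized to Bradford protein from a parallel plate; mean ± SEM, n = 3.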

[6] = Upregulation of TrxR protein expression in mouse Hepa-1c1c7 cells at 10 uM after 24 hrs by Western blotting relative to control; assay type: functional, cell-based
Summary of the method: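 Hepa1c1c7 cells exposed to compound at 10 µM for 24 h. Digitonin/EDTA lysates (50 µg protein) separated on 15% SDS-PAGE, blotted to nitrocellulose and probed with anti-TrxR antibody. Band intensity compared with untreated control; representative of 3 experiments.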

[7] = Induction of NQO1 activity in mouse Hepa-1c1c7 cells at 5 uM after 48 hrs relative to control
CYP1A1 [8] = molecular target: T1, CYP1A1; assay: Induction of Ah receptor in mouse Hepa-1c1c7 cells assessed as induction of CYP1A1 activity at 5 uM after 48 hrs by EROD assay relative to control; assay type: cell-based; details: probe ethoxyresorufin (EROD), read-out: FC; summary of the method: as §2
[9] = Cytotoxicity against mouse Hepa-1c1c7 cells assessed as cell survival at 25 uM after 48 hrs by MTT assay; assay type: cell-based; details: read-out: Activity; summary of the method: as §1
Hepa-1c1c7 [10] = assay: Induction of TrxR activity in mouse Hepa-1c1c7 cells at 10 uM after 24 hrs; assay type: cell-based
Summary of the method: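 Hepa1c1c7 cells treated with compound at 10 µM for 24 h. Digitonin/EDTA lysate (25 µg) incubated 20 min at 37 °C with 85 mM HEPES pH 7.6, 0.3 mM insulin, 660 µM NADPH, 2.5 mM EDTA and 5 µM human thioredoxin. Reaction quenched with DTNB in guanidine; A412 read, minus no-thioredoxin background. Fold versus control, mean ± SEM, n = 3.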

[11] = Induction of NQO1 activity in mouse Hepa-1c1c7 cells at 25 uM after 48 hrs relative to control
CYP1A1 [12] = molecular target: T1, CYP1A1; assay: Induction of Ah receptor in mouse Hepa-1c1c7 cells assessed as induction of CYP1A1 activity at 25 uM after 48 hrs by EROD assay relative to control; assay type: cell-based; details: probe ethoxyresorufin (EROD), read-out: FC; summary of the method: as §2
[13] = molecular target: NAD(P)H dehydrogenase [quinone] 1 (Homo sapiens) (UniProt P15559); assay: Induction of […] NQO1 activity in mutant mouse BPrc1 cells assessed as concentration require for 2 fold induction after 48 hrs; assay type: cell-based
Sequence of NAD(P)H dehydrogenase [quinone] 1 (Homo sapiens) (P15559 whole entry): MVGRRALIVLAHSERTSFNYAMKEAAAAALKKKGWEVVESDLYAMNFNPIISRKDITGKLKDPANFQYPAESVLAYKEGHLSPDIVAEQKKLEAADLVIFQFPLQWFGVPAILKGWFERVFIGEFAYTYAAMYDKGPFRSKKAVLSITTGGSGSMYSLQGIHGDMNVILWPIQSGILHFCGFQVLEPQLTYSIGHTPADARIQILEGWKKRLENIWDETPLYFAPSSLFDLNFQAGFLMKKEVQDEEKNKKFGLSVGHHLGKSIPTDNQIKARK
Summary of the method: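 Mutant Hepa1c1c7 line (Bp^rc1, defective Ah-receptor pathway) seeded at 10⁴ cells/well for 24 h, then exposed to compound for 48 h; final DMSO ≤0.5%. Cells lysed with 0.8% digitonin/2 mM EDTA. NQO1 read by menadione-driven MTT reduction (NADP, glucose-6-phosphate regenerating system, FAD, pH 7.4), stopped after 5 min with dicoumarol, A590. Activity taken relative to blank and control wells; CD = concentration doubling basal activity; mean ± SD of 3 determinations.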

[14] = Induction of NQO1 activity in mouse Hepa-1c1c7 cells at 1 uM after 48 hrs relative to control

Compound	viability at 48 h, 5 µM [1]	fold induction at 48 h, 10 µM (CYP1A1 [2])	fold change (FC) [7]	viability at 48 h, 25 µM [9]	fold change (FC) [11]	fold induction at 48 h, 25 µM (CYP1A1 [12])	further results
COc1cc(OC)c2c(c1)O/C(=C\c1ccccc1O)C2=O	102%	1.87	5.28				Activity (Hepa-1c1c7 [3]): Active; Activity (Hepa-1c1c7 [4]): Active; Activity [5]: Active; Activity [6]: Active
COc1cc(OC)c2c(c1)O/C(=C\c1cccc(Cl)c1)C2=O	103%		3.98				fold induction at 48 h, 5 µM (CYP1A1 [8]): 1.18
O=C1/C(=C/c2ccccc2O)Oc2ccccc21	110%		1.41	102%	1.61		fold induction at 48 h, 5 µM (CYP1A1 [8]): 1.4; Activity (Hepa-1c1c7 [3]): inactive; Activity (Hepa-1c1c7 [10]): inactive
COc1cc(OC)c2c(c1)O/C(=C\c1cccc(O)c1O)C2=O	88%	0.97	2.53				
COc1cc(/C=C2\Oc3cc(O)cc(O)c3C2=O)ccc1O	97%		1.53	98%	2.54	1.06	
COc1cc(OC)c2c(c1)OC(=O)/C2=C\c1ccccc1	100%		1.43	96%	2.1	1.04	
COc1cc(OC)c2c(c1)O/C(=C\c1ccncc1)C2=O	101%		1.82	110%	4.5	1.73	
COc1cc(OC)c2c(c1)O/C(=C\c1cccc(F)c1)C2=O	89%		4.47				fold induction at 48 h, 5 µM (CYP1A1 [8]): 1.48
O=C1/C(=C/c2ccccc2Cl)Oc2cc(O)cc(O)c21	101%	1.18	2.64				
O=c1cc(-c2ccccc2)oc2ccc3ccccc3c12							Activity [13]: inactive
O=C1/C(=C/c2ccccc2O)Oc2cc(O)ccc21	113%		1.45	102%	2.11	1.07	
O=C1/C(=C/c2ccccc2F)Oc2cc(O)cc(O)c21	110%	1	2.2	96%			
COc1cc(OC)c2c(c1)O/C(=C\c1ccc(F)cc1)C2=O	93%						fold change (FC) [14]: 2.16
O=C1/C(=C/c2cccc(O)c2)Oc2cc(O)ccc21	112%		1.64	106%	2.92	1.08	
COc1cc(OC)c2c(c1)O/C(=C\c1ccccc1Cl)C2=O	105%		5.6				fold induction at 48 h, 5 µM (CYP1A1 [8]): 1.55
COc1cc(OC)c2c(c1)O/C(=C\c1cccc(O)c1)C2=O	104%		1.2	100%	2.07	1.16	
COc1cc(OC)c2c(c1)OC(=O)/C2=C\c1ccccc1OC	118%		1.79	107%	3.57	1.03	
O=C1/C(=C/c2cccc(Cl)c2)Oc2ccc(O)cc21	101%	2.95	4.68				
O=C1Oc2ccc(O)cc2/C1=C/c1ccc(Cl)cc1	90%	1.04	2.49				
O=C1/C(=C/c2ccccc2O)Oc2ccc(O)cc21	99%	2.01	2.65	104%			
COc1cc(OC)c2c(c1)OC(=O)/C2=C\c1ccccc1Cl	90%	0.97	2.12				
COc1cccc(/C=C2\Oc3cc(O)cc(O)c3C2=O)c1	112%	1.13	2.15				
O=C1Oc2ccc(O)cc2/C1=C/c1ccccc1O	115%	1.12	2.43				
O=C1/C(=C/c2ccc(Cl)cc2)Oc2cc(O)ccc21 [6-HYDROXY-4'-CHLORO AURONE]	120%		1.51		2.55	1.24	
O=C1/C(=C/c2cccc(Cl)c2)Oc2cc(O)ccc21	111%	1.05	2.85	98%			
O=C1/C(=C/c2ccc(O)cc2)Oc2cc(O)cc(O)c21	105%		1.23	98%	1.95	1.05	
COc1ccccc1/C=C1\Oc2ccc(O)cc2C1=O	97%		3.1	95%		1.68	
COc1cc(OC)c2c(c1)O/C(=C\c1ccccc1F)C2=O	66%						fold change (FC) [14]: 2.6
COc1cc(OC)c2c(c1)OC(Cc1ccccc1O)C2=O (stereo unspecified)	102%		1.55				Activity (Hepa-1c1c7 [3]): inactive; Activity (Hepa-1c1c7 [10]): inactive
COc1cc(OC)c2c(c1)O/C(=C\c1ccccn1)C2=O	92%	0.98	2.26				
